Source: ChEMBL document CHEMBL2434934, “Multicomponent synthesis and anticonvulsant activity of monocyclic 2,6-diketopiperazine derivatives” (Med Chem Res, 2013)
Active and inactive are the calls of the source. The calls are words filed in the database; no cut-off is given here.

Key:
[1] = test system: Mus musculus; assay: Neurotoxicity in albino mouse at 300 mg/kg, ip after 2 hrs by rotarod test; assay type: toxicity, organism-based; design: dose 300 mg/kg, route intraperitoneal; settings: in vivo
Outline: (§1)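 Mice received the compound ip and were tested at intervals of 0.25 to 4 h after dosing. Neurological impairment was scored as inability to keep equilibrium on a rod rotating at 6 rpm for a given time. The footnotes also record inability to grasp the rod and loss of righting reflex. Results were expressed as number toxic/number tested.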

[2] = test system: Mus musculus; assay: Anticonvulsant activity in albino mouse assessed as protection against maximal electroshock-induced seizures at 300 mg/kg, ip after 2 hrs; assay type: functional, organism-based; design: dose 300 mg/kg
Outline: (§2)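 A 0.2 s electrical stimulus of 50 mA was applied to mice through corneal electrodes primed with an electrolyte solution containing an anesthetic. This followed ip dosing at 30, 100 or 300 mg/kg, with testing at two or more time points. Protection meant abolition of the hindlimb tonic extensor component, scored as number protected/number tested.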

[3] = test system: Mus musculus; assay: Anticonvulsant activity in albino mouse assessed as protection against maximal electroshock-induced seizures at 100 mg/kg, ip after 2 hrs; assay type: functional, organism-based; design: dose 100 mg/kg; outline: as §2
[4] = test system: Mus musculus; assay: Anticonvulsant activity in albino mouse assessed as protection against maximal electroshock-induced seizures at 30 mg/kg, ip after 2 hrs; assay type: functional, organism-based; design: dose 30 mg/kg; outline: as §2
[5] = test system: Mus musculus; assay: Neurotoxicity in albino mouse at 30 mg/kg, ip after 2 hrs by rotarod test; assay type: toxicity, organism-based; design: dose 30 mg/kg, route intraperitoneal; settings: in vivo; outline: as §1
[6] = test system: Mus musculus; assay: Neurotoxicity in albino mouse at 100 mg/kg, ip after 2 hrs by rotarod test; assay type: toxicity, organism-based; design: dose 100 mg/kg, route intraperitoneal; settings: in vivo; outline: as §1
[7] = test system: Mus musculus; assay: Anticonvulsant activity in albino mouse assessed as protection against maximal electroshock-induced seizures at 300 mg/kg, ip after 0.5 hrs; assay type: functional, organism-based; design: dose 300 mg/kg; outline: as §2
[8] = test system: Mus musculus; assay: Anticonvulsant activity in albino mouse assessed as protection against subcutaneous metrazole-induced seizures at 300 mg/kg, ip after 0.5 to 4 hrs; assay type: functional, organism-based; design: dose 300 mg/kg
Outline: (§3)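 Mice were dosed ip at 30, 100 or 300 mg/kg and tested at two or more time points. Protection meant absence of clonic seizures lasting at least 5 s, scored as number protected/number tested.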

[9] = test system: Mus musculus; assay: Neurotoxicity in albino mouse at 30 mg/kg, ip after 0.5 to 4 hrs by rotarod test; assay type: toxicity, organism-based; design: dose 30 mg/kg, route intraperitoneal; settings: in vivo; outline: as §1
[10] = test system: Mus musculus; assay: Anticonvulsant activity in albino mouse assessed as protection against subcutaneous metrazole-induced seizures at 30 mg/kg, ip after 0.5 to 4 hrs; assay type: functional, organism-based; design: dose 30 mg/kg; outline: as §3
[11] = test system: Mus musculus; assay: Anticonvulsant activity in albino mouse assessed as protection against subcutaneous metrazole-induced seizures at 100 mg/kg, ip after 0.5 to 4 hrs; assay type: functional, organism-based; design: dose 100 mg/kg; outline: as §3
[12] = test system: Mus musculus; assay: Anticonvulsant activity in albino mouse assessed as protection against maximal electroshock-induced seizures at 100 mg/kg, ip after 0.5 to 4 hrs; assay type: functional, organism-based; design: dose 100 mg/kg; outline: as §2
[13] = test system: Mus musculus; assay: Anticonvulsant activity in albino mouse assessed as protection against maximal electroshock-induced seizures at 30 mg/kg, ip after 0.5 to 4 hrs; assay type: functional, organism-based; design: dose 30 mg/kg; outline: as §2
[14] = test system: Mus musculus; assay: Neurotoxicity in albino mouse at 300 mg/kg, ip after 4 hrs by rotarod test; assay type: toxicity, organism-based; design: dose 300 mg/kg, route intraperitoneal; settings: in vivo; outline: as §1
[15] = test system: Mus musculus; assay: Neurotoxicity in albino mouse at 100 mg/kg, ip after 0.5 to 4 hrs by rotarod test; assay type: toxicity, organism-based; design: dose 100 mg/kg, route intraperitoneal; settings: in vivo; outline: as §1
[16] = test system: Mus musculus; assay: Anticonvulsant activity in albino mouse assessed as protection against maximal electroshock-induced seizures at 300 mg/kg, ip after 4 hrs; assay type: functional, organism-based; design: dose 300 mg/kg; outline: as §2
[17] = test system: Mus musculus; assay: Neurotoxicity in albino mouse at 100 mg/kg, ip after 0.25 to 4 hrs by rotarod test; assay type: toxicity, organism-based; design: dose 100 mg/kg, route intraperitoneal; settings: in vivo; outline: as §1
[18] = test system: Mus musculus; assay: Anticonvulsant activity in albino mouse assessed as protection against 6 Hz psychomotor seizure at 100 mg/kg, ip after 1 to 4 hrs; assay type: functional, organism-based; design: dose 100 mg/kg
Outline: (§4)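 Mice given 100 mg/kg ip and tested at intervals between 0.25 and 4 h. A constant-current device delivered corneal stimulation at 32 mA as 0.2 ms monopolar rectangular pulses at 6 Hz for 3 s. Mice were restrained during stimulation, then released into an observation cage. The readout was protection against the psychomotor seizure (stunned posture, forelimb clonus, Straub tail), scored as number protected/number tested.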

[19] = test system: Mus musculus; assay: Neurotoxicity in albino mouse assessed as loss of righting reflex at 300 mg/kg, ip after 0.5 hrs by rotarod test; assay type: toxicity, organism-based; design: dose 300 mg/kg, route intraperitoneal; settings: in vivo; outline: as §1
[20] = test system: Mus musculus; assay: Anticonvulsant activity in albino mouse assessed as protection against 6 Hz psychomotor seizure at 100 mg/kg, ip after 0.25 to 0.5 hrs; assay type: functional, organism-based; design: dose 100 mg/kg; outline: as §4
[21] = test system: Mus musculus; assay: Neurotoxicity in albino mouse at 300 mg/kg, ip after 0.5 hrs by rotarod test; assay type: toxicity, organism-based; design: dose 300 mg/kg, route intraperitoneal; settings: in vivo; outline: as §1
[22] = test system: Mus musculus; assay: Anticonvulsant activity in albino mouse assessed as protection against 6 Hz psychomotor seizure at 100 mg/kg, ip after 0.5 to 2 hrs; assay type: functional, organism-based; design: dose 100 mg/kg; outline: as §4
[23] = test system: Mus musculus; assay: Neurotoxicity in albino mouse at 100 mg/kg, ip after 0.5 to 2 hrs by rotarod test; assay type: toxicity, organism-based; design: dose 100 mg/kg, route intraperitoneal; settings: in vivo; outline: as §1

Row | SMILES | Activity [1] | Activity [4] | Activity [5] | Activity [7] | Activity [8] | Activity [9] | Activity [10] | Activity [11] | Activity [12] | Activity [13] | Activity [14] | Activity [15] | Activity [16] | other results
1 | O=C1NC(=O)[C@@H](c2ccccc2)N[C@H]1c1ccccc1 | Non-toxic | inactive | Non-toxic | – | – | – | – | – | – | – | – | – | – | Activity [2]: inactive; Activity [3]: inactive; Activity [6]: Non-toxic
2 | CC[C@H](C)[C@@H]1N[C@@H](c2ccccc2)C(=O)NC1=O | – | – | – | inactive | inactive | Non-toxic | inactive | inactive | inactive | inactive | Non-toxic | Non-toxic | inactive | –
3 | CC(C)[C@@H]1N[C@@H](c2ccccc2)C(=O)NC1=O | – | – | – | Active | inactive | Non-toxic | inactive | inactive | – | inactive | Non-toxic | Non-toxic | inactive | Activity [17]: Non-toxic; Activity [18]: inactive; Activity [19]: Toxic; Activity [20]: Active
4 | CC(C)C[C@@H]1N[C@@H](c2ccccc2)C(=O)NC1=O | – | – | – | Active | inactive | Non-toxic | inactive | inactive | inactive | inactive | Non-toxic | Non-toxic | inactive | –
5 | CC(C)[C@@H]1N[C@H](c2ccccc2)C(=O)NC1=O | – | – | – | Active | inactive | Non-toxic | inactive | inactive | inactive | inactive | Non-toxic | Non-toxic | inactive | –
6 | O=C1NC(=O)[C@H](c2ccccc2)N[C@H]1Cc1ccccc1 | – | – | – | Active | inactive | Non-toxic | inactive | inactive | inactive | inactive | Non-toxic | Non-toxic | inactive | Activity [21]: Non-toxic
7 | O=C1CN(Cc2ccccc2)C(c2ccccc2)C(=O)N1 (racemic) | Non-toxic | inactive | Non-toxic | – | – | – | – | – | – | – | – | – | – | Activity [3]: inactive; Activity [6]: Non-toxic
8 | O=C1NC(=O)[C@H](c2ccccc2)N[C@H]1c1ccccc1 | Toxic | inactive | Non-toxic | – | – | – | – | – | – | – | – | – | – | Activity [2]: Active; Activity [22]: inactive; Activity [23]: Non-toxic
9 | O=C1CN(c2ccccc2)C(c2ccccc2)C(=O)N1 (racemic) | – | – | – | inactive | inactive | Non-toxic | inactive | inactive | inactive | inactive | Non-toxic | Non-toxic | inactive | Activity [21]: Non-toxic
